Laboratory results taken from ChEMBL document CHEMBL1132205, “Desazadesmethyldesferrithiocin analogues as orally effective iron chelators” (J Med Chem, 1999).

What was measured:
Monkey [1] = assay: Efficiency of the chelator [(net iron excretion ) / (total iron binding capacity of chelator)] to induce iron clearance in monkey at a peroral dose of 300 uMol/kg.; format: functional, Cercopithecidae
Summary of the method: (§1)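 Capuchin (Cebus apella) monkeys were iron-loaded with 2–3 iron dextran iv infusions to about 500 mg Fe/kg, then rested at least 60 days. Chelator was given po in 40% Cremophor RH-40/water. Feces and urine were collected every 24 h, from 4 days pre-dose to 5 days post-dose, and iron was measured by flame AAS. Efficiency = (2-day post-dose iron − mean 4-day baseline) / theoretical output for a 2:1 ligand–iron complex, as a percent.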

Rattus norvegicus [2] = assay: Efficiency of the chelator [(net iron excretion ) / (total iron binding capacity of chelator)] to induce iron clearance in rat at a peroral dose of 150 umol/kg.; format: functional
Summary of the method: (§2)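 Male Sprague–Dawley rats (~400 g) had bile-duct cannulation under ip pentobarbital. Chelator in 40% Cremophor RH-40/water was given at 150 µmol/kg, po or sc. Bile was collected at 3-h intervals for 24 h and urine every 24 h; iron was measured in both. Net iron = treated minus control excretion, divided by the theoretical 2:1 ligand–iron binding capacity, as a percent.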

Rattus norvegicus [3] = assay: Chronic toxicity in 5 rats administered by gavage at a dose of 384 [uMol/kg/day] X 10 days, measured as number of deaths. Activity value is 5/5.; format: organism-based; details: in vivo, po, 240 h
[4] = Octanol-water apparent distribution coefficient measured in TRIS buffer at a pH 7.4.; format: physicochemical
Summary of the method: (§3)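 Shake-flask octanol/50 mM TRIS buffer pH 7.4 at 24 °C, with 3–5 min mixing and 1–24 h settling. Phase concentrations were read by UV spectrometry. Values are distribution coefficients uncorrected for partial ionization of the acids.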

[5] = log P value measured in TRIS buffer at a pH 7.4.; format: physicochemical; summary of the method: as §3
Rattus norvegicus [6] = assay: Efficiency of the chelator [(net iron excretion ) / (total iron binding capacity of chelator)] to induce iron clearance in rat at a subcutaneous dose of 150 uMol/kg.; format: functional; summary of the method: as §2
Monkey [7] = assay: Efficiency of the chelator [(net iron excretion ) / (total iron binding capacity of chelator)] to induce iron clearance in monkey at a peroral dose of 150 uMol/kg.; format: functional, Cercopithecidae; summary of the method: as §1
Rattus norvegicus [8] = assay: Chronic toxicity in rats administered by gavage at a dose of 384 [uMol/kg/day] X 10 days, measured as number of deaths. Activity value is 0/5 (All histopathologies normal; well tolerated for 10-day test period); format: organism-based; details: in vivo, po, 240 h
Rattus norvegicus [9] = assay: Efficiency of the chelator [(net iron excretion ) / (total iron binding capacity of chelator)] to induce iron clearance in rat at a peroral dose of 150 uMol/kg.; format: functional; summary of the method: as §2
Monkey [10] = assay: Efficiency of the chelator [(net iron excretion ) / (total iron binding capacity of chelator)] to induce iron clearance in monkey at a peroral dose of 75 umol/kg.
Rattus norvegicus [11] = assay: Chronic toxicity in 5 rats administered by gavage at a dose of 384 [uMol/kg/day] X 10 days, measured as number of deaths. Activity value is 5/5; format: organism-based; details: in vivo, po, 240 h
Rattus norvegicus [12] = assay: Chronic toxicity in 5 rats administered by gavage at a dose of 384 [uMol/kg/day] X 10 days, measured as number of deaths. Activity value is 0/5 (All histopathologies normal; well tolerated for 10-day test period); format: organism-based; details: in vivo, po, 240 h

## O=C(O)[C@H]1CSC(c2ccccc2O)=N1
Monkey [1]
  Efficiency: 12.4%
Rattus norvegicus [2]
  Efficiency: 1.4%
Rattus norvegicus [3]
  No. of deaths: Number of deaths 5/5
[4]
  K app: 0.12
[5]
  logD: -0.93

## O=C(O)[C@H]1CSC(Cc2ccccc2O)=N1
Rattus norvegicus [2]
  Efficiency: <0.5%
Rattus norvegicus [6]
  Efficiency: <0.5%

## O=C(O)C1CN=C(c2ccccc2O)N1 (centres undefined)
Rattus norvegicus [2]
  Efficiency: <0.5%
Rattus norvegicus [6]
  Efficiency: <0.5%

## O=C(O)C[C@H]1CSC(c2ccccc2O)=N1
Rattus norvegicus [2]
  Efficiency: <0.5%

## O=C(O)[C@H]1CSC(c2nc3ccccc3cc2O)=N1
Rattus norvegicus [2]
  Efficiency: 5.9%
Monkey [7]
  Efficiency: 3.5%

## O=C(O)[C@H]1CSC(c2ccc(O)cc2O)=N1
Rattus norvegicus [8]
  No. of deaths: well tolerated for 10-day test period
Rattus norvegicus [9]
  Efficiency: 2.4%
[4]
  K app: 0.063
Monkey [7]
  Efficiency: 4.2%
[5]
  logD: -1.2

## O=C(O)[C@@H]1CSC(c2nc3ccccc3cc2O)=N1
Rattus norvegicus [2]
  Efficiency: 12.3%
Monkey [10]
  Efficiency: <0.5%

## O=C(O)c1ccc(C2=N[C@@H](C(=O)O)CS2)c(O)c1
Rattus norvegicus [2]
  Efficiency: <0.5%
Rattus norvegicus [6]
  Efficiency: <0.5%

## C[C@]1(C(=O)O)CSC(c2ncccc2O)=N1 [DESFERRITHIOCIN]
Rattus norvegicus [2]
  Efficiency: 5.5%
Rattus norvegicus [11]
  No. of deaths: Number of deaths 5/5
[4]
  K app: 0.017
Monkey [7]
  Efficiency: 16.1%
[5]
  logD: -1.77

## COc1cccc(C2=N[C@@H](C(=O)O)CS2)c1O
Rattus norvegicus [2]
  Efficiency: 0.9%
Rattus norvegicus [6]
  Efficiency: 0.5%

## O=C(O)[C@H]1CSC(c2ncccc2O)=N1
Monkey [1]
  Efficiency: 8%
Rattus norvegicus [2]
  Efficiency: 2.4%
Rattus norvegicus [12]
  No. of deaths: well tolerated for 10-day test period
[4]
  K app: 0.013
Monkey [7]
  Efficiency: 4.8%
[5]
  logD: -1.87

## O=C(O)CC[C@H]1CSC(c2ccccc2O)=N1
Rattus norvegicus [2]
  Efficiency: <0.5%

## O=C(O)[C@H]1CSC(c2cccc(O)c2O)=N1
Rattus norvegicus [9]
  Efficiency: <0.5%
Rattus norvegicus [6]
  Efficiency: <0.5%

## Cc1ccc(O)c(C2=NC(C(=O)O)CC2)c1.Cl (centres undefined)
Rattus norvegicus [2]
  Efficiency: <0.5%
Rattus norvegicus [6]
  Efficiency: <0.5%
